# Activity calls are given as the source filed them. The calls are words filed in the database; no cut-off is given here.
# How the values were obtained:
# [1] = Antiproliferative activity against drug-resistant human A549 cells up to 100 uM after 48 to 96 hrs by MTT assay relative to control; format: functional
# Outline: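 A549 cultures in RPMI with 10% heat-inactivated FBS were treated across a concentration range up to 100 µM, with phenyl arsine oxide as the nondiscriminate cytotoxic reference. Growth curves were read by MTT assay. Two independent experiments, each in 4 replicates.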
# [2] = Antiproliferative activity against human MCF7 cells after 48 hrs by MTT assay; format: functional; conditions: MCF7, 48 h
# Outline: (§1)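 HeLa cells were cultured in DMEM + 10% FBS and MCF-7 cells in RPMI + 10% FBS, both at 37 °C under 5% CO2. Compounds were diluted from DMSO stocks and applied for 48 h. Viability was read by MTT relative to DMSO control. The value is the concentration reducing viability by 50%, ±SD from two independent experiments of 4 replicates each.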
# [3] = Antiproliferative activity against human HeLa cells after 48 hrs by MTT assay; format: functional; outline: as §1
# [4] = Antiproliferative activity against drug-resistant human U87 cells after 48 to 96 hrs by MTT assay; format: functional, U-87MG ATCC; conditions: U-87 MG
# Outline: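 U87 cells grown in DMEM with glutamine, gentamicin and penicillin-streptomycin (37 °C, 95% humidity, 5% CO2) were seeded and then treated with 0.001–100 µM compound for 48–96 h. Readout was MTT. Controls were 0.1% DMSO and 1 µM phenyl arsine oxide. The value is the average concentration reducing viability 50%.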
# NCI-H1993 = assay: Potentiation of paclitaxel-induced cytotoxicity against patient-derived paclitaxel-sensitive NCI-H1993 cells assessed as reduction in cell viability up to 100 uM after 96 hrs by Celltiter-Glo luminescent assay; format: functional, cell-based; conditions: Homo sapiens
# Outline: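 NCI-H1993 cells were seeded at 4×10^3 per well and grown 24 h. […] Viability was read by CellTiter-Glo luminescence. Predicted additivity was calculated by Bliss independence, Exy = Ex + Ey − ExEy.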
# [5] = Antiproliferative activity against human MES-SA/Dx5 cells after 48 to 96 hrs by MTT assay; format: functional
# Outline: (§2)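 Parent MES-SA and MES-SA/Dx5 uterine sarcoma cells were grown in RPMI-1640 with 10% FBS. The Dx5 line was kept in 500 nM doxorubicin after stepwise selection from 100 nM in twofold steps, about 2 passages per step. MTT assay used 0.001–100 µM compound for 48–96 h, with 0.1% DMSO and 1 µM phenyl arsine oxide controls. The ratio is the Dx5 GI50 divided by the parent GI50.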
# [6] = Antiproliferative activity against drug-resistant human T98G cells after 48 to 96 hrs by MTT assay; format: functional
# Outline: (§3)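 MTT read-out. T98G and Hs683 cells were grown in DMEM with 10% FBS, glutamine, gentamicin and penicillin-streptomycin at 37 °C and 5% CO2. Compounds came from 100 or 50 mM DMSO stocks and were tested at 0.001–100 µM for 48–96 h. Controls were 0.1% DMSO (negative) and 1 µM phenyl arsine oxide (positive). The value is the mean concentration giving 50% viability loss; replicate number varied.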
# [7] = Antiproliferative activity against patient-derived paclitaxel-resistant NCI-H2073 cells after 48 to 96 hrs by MTT assay; format: functional; conditions: Homo sapiens
# [8] = Antiproliferative activity against drug-resistant human U373 cells after 48 to 96 hrs by MTT assay; format: functional, U-373MG ATCC; conditions: U373 MG
# Outline: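 Culture was RPMI with 10% heat-inactivated FBS plus glutamine and antibiotics for U373 cells. Compound exposure was 0.001–100 µM for 48–96 h, with 0.1% DMSO and 1 µM phenyl arsine oxide as controls. The MTT assay gave the average concentration cutting viability by 50%; replicate numbers varied.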
# [9] = Antiproliferative activity against patient-derived paclitaxel-sensitive NCI-H1993 cells after 48 to 96 hrs by MTT assay; format: functional; conditions: Homo sapiens
# [10] = Antiproliferative activity against drug-resistant human U251 cells after 48 to 96 hrs by MTT assay; format: functional; conditions: U-251
# Outline: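 U251 cells were kept in 10% MEM with glutamine, gentamicin and penicillin-streptomycin at 37 °C and 5% CO2. After seeding they were grown 24–72 h and then given compounds at 0.001–100 µM (from 100 or 50 mM DMSO stocks) for 48–96 h. Viability was read by MTT. Vehicle control was 0.1% DMSO; 1 µM phenyl arsine oxide served as positive control. The result is the average 50%-viability-reducing concentration.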
# [11] = Antiproliferative activity against drug-sensitive human Hs683 cells after 48 to 96 hrs by MTT assay; format: functional; conditions: Hs 683; outline: as §3
# [12] = Antiproliferative activity against patient-derived TMZ-resistant GBM 031810 cells over-expressing MGMT after 48 to 96 hrs by MTT assay; format: functional; conditions: Homo sapiens
# [13] = Antiproliferative activity against human MES-SA cells after 48 to 96 hrs by MTT assay; format: functional; outline: as §2
# [14] = Antiproliferative activity against patient-derived TMZ-sensitive GBM 090909 cells after 48 to 96 hrs by MTT assay; format: functional; conditions: Homo sapiens
# Outline: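 Primary GBM neurosphere cultures came from resected patient tumour. Tissue was minced, dissociated with 100 U/mL collagenase in neurobasal medium for 30 min at 37 °C, filtered through 70 µm, spun at 200 × g for 5 min, and grown in ultra-low attachment wells in neurobasal medium with B27. Compounds were applied at 0.001–100 µM for 48–96 h. MTT gave the average 50%-viability concentration.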
# HeLa S3 = assay: Inhibition of translation in human HeLaS3 assessed as induction of intact polysomes at 50 uM after 1 hr by UV-based […] method; format: functional
# Outline: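 HeLa S3 cells were exposed to 50 µM compound for 1 h, then analysed by polysome profiling against a DMSO-treated control profile.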
# MES-SA = assay: Selectivity ratio of GI50 for human MES-SA/Dx5 cells to GI50 for human MES-SA cells; format: functional; outline: as §2
structure (smiles),measurement,setting,value
COc1cc([C@@H]2c3cc4c(cc3[C@H](O)[C@H]3COC(=O)[C@H]23)OCO4)cc(OC)c1OC [PODOFILOX],inhibition (INH),[1],50%
O=C1C=C[C@]23CC[N@](Cc4ccsc42)[C@H]3C1,GI50,[2],12 µM
same,GI50,[3],8 µM
O=C1C=CC2(C=C1)CCN(C(=O)C(F)(F)F)Cc1c2sc2ccccc12,GI50,[4],6 µM
same,Activity,NCI-H1993,Active
same,GI50,[5],5 µM
same,GI50,[6],15 µM
same,GI50,[7],50 µM
same,GI50,[8],7 µM
same,GI50,[9],12 µM
same,GI50,[2],7 µM
same,GI50,[10],4 µM
same,GI50,[11],5 µM
same,GI50,[12],8 µM
same,GI50,[13],5 µM
same,GI50,[3],10 µM
same,GI50,[14],7 µM
COc1cc2c(cc1O)C[N@@]1CC[C@@]23C=C/C(=N/O)C[C@H]13,GI50,[2],> 100 µM
same,GI50,[3],> 100 µM
CO[C@@H]1C=C[C@@]23c4cc5c(cc4CN(C[C@@H]2O)[C@H]3C1)OCO5,inhibition,HeLa S3,Active
COc1cc2c(cc1OC)C1(C=CC(=O)C=C1)CCN(C(=O)C(F)(F)F)C2,GI50,[2],> 100 µM
same,GI50,[3],83 µM
O=C1C=C[C@]23CC[N@](Cc4cscc42)[C@H]3C1,GI50,[2],44 µM
same,GI50,[3],25 µM
COc1cc2c(cc1O)CN(C(=O)C(F)(F)F)CCC21C=CC(=O)C=C1,GI50,[2],> 100 µM
same,GI50,[3],> 100 µM
CC(=O)O[C@H]1C(=O)[C@@]2(C)[C@H]([C@H](OC(=O)c3ccccc3)[C@]3(O)C[C@H](OC(=O)[C@H](O)[C@@H](NC(=O)c4ccccc4)c4ccccc4)C(C)=C1C3(C)C)[C@]1(OC(C)=O)CO[C@@H]1C[C@@H]2O [PACLITAXEL],GI50,[5],10 µM
same,GI50,[7],2.4 µM
same,inhibition (INH),[1],50%
same,GI50,[9],0.004 µM
same,RatioGI50,MES-SA,>1000
same,GI50,[13],0.007 µM
COc1cc2c(cc1OC(C)=O)C[N@@]1CC[C@@]23C=CC(=O)C[C@H]13,GI50,[2],> 100 µM
same,GI50,[3],> 100 µM
O=C1C=CC2(C=C1)CCN(C(=O)C(F)(F)F)Cc1cc(OCc3ccccc3)c(OCc3ccccc3)cc12,GI50,[2],25 µM
same,GI50,[3],17 µM
O[C@H]1[C@H]2c3cc4c(cc3CN3CCC(=C[C@@H]1O)[C@H]23)OCO4,inhibition,HeLa S3,Active
O=C1C=CC2(C=C1)CCN(C(=O)C(F)(F)F)Cc1cc(OCc3ccccc3)ccc12,GI50,[2],40 µM
same,GI50,[3],16 µM
O[C@H]1C=C[C@@]23c4cc5c(cc4CN(C[C@@H]2O)[C@H]3C1)OCO5,GI50,[4],38 µM
same,GI50,[6],99 µM
same,GI50,[8],53 µM
same,GI50,[10],41 µM
same,GI50,[11],27 µM
O=C1C=C[C@]23CC[N@](Cc4cccc(OCc5ccccc5)c42)[C@H]3C1,GI50,[2],11 µM
same,GI50,[3],7 µM
O=C1C=C[C@]23CC[N@](Cc4cc5c(cc42)OCCO5)[C@H]3C1,GI50,[2],19 µM
same,GI50,[3],13 µM
COc1cc2c(cc1OCc1ccccc1)C[N@@]1CC[C@@]23C=CC(=O)C[C@H]13,GI50,[2],15 µM
same,GI50,[3],12 µM
